Test results taken from ChEMBL document CHEMBL1144104, “Antimicrobial and antitumor activities of mycosporulone” (J Nat Prod, 1999).
Converted amounts (≈) assume the structure as drawn.

Key:
Candida tropicalis = assay: Antifungal activity against amphotericin-resistant Candida tropicalis after 24 to 72 hrs by disk diffusion method; type: functional
In short: (§1)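 Yeasts grown on yeast extract 10 g, peptone 20 g and glucose 15 g per litre, pH 6.0, solidified with 1.5% agar and autoclaved 120 °C for 20 min. Cellulose-disk diffusion assay, with inhibition zone diameters recorded after 24-72 h of incubation, depending on the strain.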

Cryptococcus neoformans = assay: Antifungal activity against Cryptococcus neoformans 1 after 24 to 72 hrs by disk diffusion method; type: functional; in short: as §1
Nakaseomyces glabratus = assay: Antifungal activity against Candida glabrata after 24 to 72 hrs by disk diffusion method; type: functional; in short: as §1
L1210 = assay: Cytotoxicity against mouse L1210 cells after 5 days by MTT assay; type: functional; settings: L1210, 120 h, read-out: LD50 (the source's name)
In short: (§2)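 Inhibition of tumour cells (human MDA-MB 231 clonogenic cells, human prostatic adenocarcinoma PC3 and murine leukemia L-1210) was read by Mossmann-derived MTT colorimetric method. Taxol and doxorubicin were run as references.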

PC-3 = assay: Cytotoxicity against human PC-3 cells after 5 days by MTT assay; type: functional; settings: PC-3, 120 h, read-out: LD50 (the source's name); in short: as §2
MDA-MB-231 = assay: Cytotoxicity against human MDA-MB-231 cells after 5 days by MTT assay; type: functional; settings: MDA-MB-231, 120 h, read-out: LD50 (the source's name); in short: as §2
Escherichia coli = assay: Antibacterial activity against Escherichia coli after 24 to 72 hrs by disk diffusion method; type: functional
In short: (§3)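 Paper-disk diffusion on agar plates. Cellulose disks carry crude EtOAc extract of the fungal culture filtrate; the extract is dried, then redissolved in 3 mL EtOAc. Inhibition zone diameters are read after 24-72 h of incubation, with the time depending on the target organism.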

Staphylococcus aureus [1] = assay: Antibacterial activity against penicillin-resistant Staphylococcus aureus after 24 to 72 hrs by disk diffusion method; type: functional
In short: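 Cellulose-disk agar diffusion; growth medium includes soya phytone 5 g and NaCl 5 g per litre distilled water, pH 7.2, with 1.5% agar, autoclaved 120 °C for 20 min. Inhibition zone diameters read after 24-72 h of incubation, depending on the target organism.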

Enterococcus faecalis = assay: Antibacterial activity against Streptococcus faecalis after 24 to 72 hrs by disk diffusion method; type: functional; in short: as §3
Pseudomonas aeruginosa = assay: Antibacterial activity against Pseudomonas aeruginosa after 24 to 72 hrs by disk diffusion method; type: functional; in short: as §3
Staphylococcus aureus [2] = assay: Antibacterial activity against Staphylococcus aureus after 24 to 72 hrs by disk diffusion method; type: functional; in short: as §3
[3] = Cytotoxicity against human MRC5 cells after 5 days by MTT assay; type: cell-based; settings: read-out: LD50
In short: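 Human lung fibroblast MRC5 (nontumor) line in 96-well plates; modified Mossmann MTT colorimetric micromethod; compound tested up to a maximal concentration of 100 µg/mL.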

Molecule | MIC (Candida tropicalis) [µg/mL] | MIC (Cryptococcus neoformans) [µg/mL] | MIC (Nakaseomyces glabratus) [µg/mL] | CC50 (L1210) [µg/mL] | CC50 (PC-3) [µg/mL] | CC50 (MDA-MB-231) [µg/mL] | MIC (Escherichia coli) [µg/mL] | MIC (Staphylococcus aureus [1]) [µg/mL] | MIC (Enterococcus faecalis) [µg/mL] | MIC (Pseudomonas aeruginosa) [µg/mL] | MIC (Staphylococcus aureus [2]) [µg/mL] | CC50 at 120 h [3] [µg/mL]
C[C@@H]1[C@H](O)[C@@H](C)/C=C/C=C/C=C/C=C/C=C/C=C/C=C/[C@H](O[C@@H]2O[C@H](C)[C@@H](O)[C@H](N)[C@@H]2O)C[C@@H]2O[C@](O)(C[C@@H](O)C[C@@H](O)[C@H](O)CC[C@@H](O)C[C@@H](O)CC(=O)O[C@H]1C)C[C@H](O)[C@H]2C(=O)O [AMPHOTERICIN B] | > 560 | 140 (≈ 152 µM) | 140 (≈ 152 µM) | – | – | – | – | – | – | – | – | –
COc1cccc2c1C(=O)c1c(O)c3c(c(O)c1C2=O)C[C@@](O)(C(=O)CO)C[C@@H]3O[C@H]1C[C@H](N)[C@H](O)[C@H](C)O1 [DOXORUBICIN] | – | – | – | 0.02 (≈ 0.0368 µM) | 0.19 (≈ 0.35 µM) | 0.09 (≈ 0.166 µM) | – | – | – | – | – | –
NC[C@H]1O[C@H](O[C@H]2[C@H](O)[C@@H](O[C@H]3O[C@H](CO)[C@@H](O)[C@H](N)[C@H]3O)[C@H](N)C[C@@H]2N)[C@H](O)[C@@H](O)[C@@H]1O [KANAMYCIN] | – | – | – | – | – | – | 28 (≈ 57.8 µM) | 14 (≈ 28.9 µM) | 560 (≈ 1160 µM) | 140 (≈ 289 µM) | 140 (≈ 289 µM) | –
CC(=O)N1CCN(c2ccc(OCC3COC(Cn4ccnc4)(c4ccc(Cl)cc4Cl)O3)cc2)CC1 (configuration not stated) [KETOCONAZOLE] | 140 (≈ 263 µM) | 56 (≈ 105 µM) | 14 (≈ 26.3 µM) | – | – | – | – | – | – | – | – | –
C=C1OC(=O)[C@]2(C1=O)[C@H](C)C=CC(=O)[C@H]2O [MYCOSPORULONE] | 14 (≈ 63 µM) | 280 (≈ 1260 µM) | 420 (≈ 1890 µM) | 0.3 (≈ 1.35 µM) | 2.6 (≈ 11.7 µM) | 7.7 (≈ 34.7 µM) | 14 (≈ 63 µM) | 14 (≈ 63 µM) | 280 (≈ 1260 µM) | 14 (≈ 63 µM) | 420 (≈ 1890 µM) | > 100
CC(=O)O[C@H]1C(=O)[C@@]2(C)[C@H]([C@H](OC(=O)c3ccccc3)[C@]3(O)C[C@H](OC(=O)[C@H](O)[C@@H](NC(=O)c4ccccc4)c4ccccc4)C(C)=C1C3(C)C)[C@]1(OC(C)=O)CO[C@@H]1C[C@@H]2O [PACLITAXEL] | – | – | – | 0.014 (≈ 0.0164 µM) | 0.0027 (≈ 0.00316 µM) | 0.003 (≈ 0.00351 µM) | – | – | – | – | – | –
CC1(C)S[C@@H]2[C@H](NC(=O)Cc3ccccc3)C(=O)N2[C@H]1C(=O)O [PENICILLIN G] | – | – | – | – | – | – | 560 (≈ 1670 µM) | 560 (≈ 1670 µM) | 14 (≈ 41.9 µM) | 560 (≈ 1670 µM) | 14 (≈ 41.9 µM) | –
CN[C@@H]1[C@H](O[C@H]2[C@H](O[C@H]3[C@H](O)[C@@H](O)[C@H](N=C(N)N)[C@@H](O)[C@@H]3N=C(N)N)O[C@@H](C)[C@]2(O)C=O)O[C@@H](CO)[C@H](O)[C@H]1O [STREPTOMYCIN] | – | – | – | – | – | – | 28 (≈ 48.1 µM) | 14 (≈ 24.1 µM) | 420 (≈ 722 µM) | 140 (≈ 241 µM) | 420 (≈ 722 µM) | –
NYSTATIN | 14 | 14 | 28 | – | – | – | – | – | – | – | – | –
